Assay results pooled from the literature.
XDH: Xanthine dehydrogenase/oxidase (XDH, Bos taurus, UniProt P80457)
PRKAA1: 5'-AMP-activated protein kinase catalytic subunit alpha-1 (PRKAA1, Homo sapiens, UniProt Q13131)
CTSL: Procathepsin L (CTSL, Homo sapiens, UniProt P07711)

SMILES	target	read-out	action	method	concentration	inhibition [%]
NC(=O)Cc1ccccc1	XDH	enzyme activity	inhibitor	absorbance	100 µg/mL	7.3
Cn1cc(-c2cccc(N3CCc4c(sc5c4CC(C)(C)C5)C3=O)c2CO)cc(Nc2ccncn2)c1=O	PRKAA1	enzyme activity	inhibitor		1 µM	1
CN(C)C(=O)COC(=O)Cc1ccc(OC(=O)c2ccc(NC(=N)N)cc2)cc1	CTSL	enzyme activity	inhibitor		10 µM	2
O=C(Oc1cncc(Cl)c1)c1cc2c(Cl)cc(Cl)cc2[nH]1	CTSL	enzyme activity	inhibitor		10 µM	14
CC(C)C[C@H](NC(=O)[C@H]1O[C@@H]1C(=O)O)C(=O)NCCCCN=C(N)N	CTSL	enzyme activity	inhibitor		50 nM	84
COc1cc(Nc2ncc(F)c(Nc3ccc4c(n3)NC(=O)C(C)(C)O4)n2)cc(OC)c1OC	PRKAA1	binding		competition with immobilised ligand	10 µM	74
C#Cc1n[nH]c2c(-c3cn([C@@H](C)c4ccccc4)c(=O)[nH]c3=O)cc(F)cc12	Protein kinase C theta type (PRKCQ, Homo sapiens, UniProt Q04759)	enzyme activity	inhibitor		0.1 µM	10.2
CN(C(=O)[C@H](Cc1ccccc1)NC(=O)[C@@H](NC(=O)OCc1ccccc1)C(C)(C)C)N(C#N)CCC(N)=O	CTSL	enzyme activity	inhibitor		50 µM	99
C#Cc1n[nH]c2c(-c3cn(C(C)c4ccccn4)c(=O)[nH]c3=O)cc(F)cc12 (stereo not shown)	Tyrosine-protein kinase Blk (BLK, Homo sapiens, UniProt P51451)	enzyme activity	inhibitor		1 µM	3.1
O=C(Oc1cncc(Cl)c1)c1cc2cc(Cl)ccc2[nH]1	CTSL	enzyme activity	inhibitor		10 µM	3
CCOC(=O)c1ccc(OC(=O)CCCCCNC(=N)N)cc1	CTSL	enzyme activity	inhibitor		10 µM	0
Cn1cc(-c2cc(F)cc(N3CCn4c(cc5c4CCCC5)C3=O)c2CO)cc(Nc2ccc(N3CCN(C4COC4)CC3)cn2)c1=O	Sphingosine kinase 2 (SPHK2, Homo sapiens, UniProt Q9NRA0)	enzyme activity	inhibitor		0.1 µM	-10
C[C@H](C(=O)N[C@H]1COc2ccccc2[C@@H]1S(C)(=O)=O)c1ccc(F)cc1	XDH	enzyme activity	inhibitor		10 µM	10
